Measured values published in ChEMBL document CHEMBL4477200, “Design, Synthesis, and Preclinical Evaluation of 4-Substituted-5-methyl-furo[2,3-d]pyrimidines as Microtubule Targeting Agents That Are Effective against Multidrug Resistant Cancer Cells” (J Med Chem, 2016).

How the values were obtained:
Tubulin = Tubulin (Bos taurus, UniProt Q6B856+Q862L2+Q862F3); assay: Inhibition of tubulin assembly in bovine brain […] assessed as reduction in turbidity increase preincubated for 15 mins followed by GTP addition measured for 20 mins by spectrophotometric analysis
How it was run: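 Purified bovine brain tubulin, 1.0 mg/mL (10 µM), was preincubated 15 min at 30 °C in 0.8 M monosodium glutamate (pH 6.6) with compound and 4% DMSO. Mixtures were chilled and 0.4 mM GTP added. Turbidity was followed for 20 min at 30 °C. IC50 is the concentration halving the turbidity increase, interpolated between tested concentrations.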

Tubulin (Bos taurus) [1] = target: T1, Tubulin (Bos taurus) (UniProt Q6B856+Q862L2+Q862F3); assay: Displacement of [3H]colchicine from tubulin in bovine brain homogenate at 1 uM incubated for 10 mins by DEAE-cellulose filter assay; type: tissue-based
Tubulin (Bos taurus) [2] = target: T1, Tubulin (Bos taurus); assay: Inhibition of [3H]colchicine binding to tubulin in bovine brain homogenate at 5 uM incubated for 10 mins by DEAE-cellulose filter assay; type: tissue-based
CCRF-CEM = assay: Cytotoxicity against human CCRF-CEM cells assessed as growth inhibition after 48 hrs by SRB assay; type: functional
HL-60(TB) = assay: Cytotoxicity against human HL-60(TB) cells assessed as growth inhibition after 48 hrs by SRB assay; type: functional; details: HL-60, 48 h
K562 = assay: Cytotoxicity against human K562 cells assessed as growth inhibition after 48 hrs by SRB assay; type: functional; details: K562, 48 h
MOLT-4 = assay: Cytotoxicity against human MOLT4 cells assessed as growth inhibition after 48 hrs by SRB assay; type: functional; details: MOLT-4, 48 h
RPMI-8226 = assay: Cytotoxicity against human RPMI8226 cells assessed as growth inhibition after 48 hrs by SRB assay; type: functional; details: RPMI-8226, 48 h
SR = assay: Cytotoxicity against human SR cells assessed as growth inhibition after 48 hrs by SRB assay; type: functional
HOP-62 = assay: Cytotoxicity against human HOP62 cells assessed as growth inhibition after 48 hrs by SRB assay; type: functional; details: HOP-62, 48 h
NCI-H226 = assay: Cytotoxicity against human NCI-H226 cells assessed as growth inhibition after 48 hrs by SRB assay; type: functional; details: NCI-H226, 48 h
NCI-H322M = assay: Cytotoxicity against human NCI-H322M cells assessed as growth inhibition after 48 hrs by SRB assay; type: functional
NCI-H522 = assay: Cytotoxicity against human NCI-H522 cells assessed as growth inhibition after 48 hrs by SRB assay; type: functional; details: NCI-H522, 48 h
COLO 205 = assay: Cytotoxicity against human COLO205 cells assessed as growth inhibition after 48 hrs by SRB assay; type: functional; details: COLO 205, 48 h
HCC 2998 = assay: Cytotoxicity against human HCC2998 cells assessed as growth inhibition after 48 hrs by SRB assay; type: functional; details: HCC 2998, 48 h
HCT-116 = assay: Cytotoxicity against human HCT116 cells assessed as growth inhibition after 48 hrs by SRB assay; type: functional; details: HCT-116, 48 h
HCT-15 = assay: Cytotoxicity against human HCT15 cells assessed as growth inhibition after 48 hrs by SRB assay; type: functional; details: HCT-15, 48 h
HT-29 = assay: Cytotoxicity against human HT-29 cells assessed as growth inhibition after 48 hrs by SRB assay; type: functional; details: HT-29, 48 h
KM12 = assay: Cytotoxicity against human KM12 cells assessed as growth inhibition after 48 hrs by SRB assay; type: functional; details: KM12, 48 h
SNB-19 = assay: Cytotoxicity against human SNB19 cells assessed as growth inhibition after 48 hrs by SRB assay; type: functional; details: SNB-19, 48 h
U-251 = assay: Cytotoxicity against human U251 cells assessed as growth inhibition after 48 hrs by SRB assay; type: functional; details: U-251, 48 h
M14 = assay: Cytotoxicity against human M14 cells assessed as growth inhibition after 48 hrs by SRB assay; type: functional; details: M14, 48 h
MDA-MB-435 = assay: Cytotoxicity against human MDA-MB-435 cells assessed as growth inhibition after 48 hrs by SRB assay; type: functional, cell-based
SK-MEL-28 = assay: Cytotoxicity against human SK-MEL-28 cells assessed as growth inhibition after 48 hrs by SRB assay; type: functional; details: SK-MEL-28, 48 h
OVCAR-3 = assay: Cytotoxicity against human OVCAR3 cells assessed as growth inhibition after 48 hrs by SRB assay; type: functional; details: OVCAR-3, 48 h
OVCAR-5 = assay: Cytotoxicity against human OVCAR5 cells assessed as growth inhibition after 48 hrs by SRB assay; type: functional; details: OVCAR-5, 48 h
SK-OV-3 [3] = assay: Cytotoxicity against human SKOV3 cells assessed as growth inhibition after 48 hrs by SRB assay; type: functional, cell-based; details: SK-OV-3, 48 h
How it was run: (§1)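 SRB assay; IC50 is the mean of three independent experiments, each run in triplicate. Cells were kept at 37 °C under 5% CO2. HeLa and SK-OV-3 lines (parental and MDR1-M6/6) were grown in Basal Medium Eagle with 10% FBS, 1% GlutaMAX and 50 µg/mL gentamycin. HeLa WTβIII was grown in DMEM with 10% FBS.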

786-0 = assay: Cytotoxicity against human 786-0 cells assessed as growth inhibition after 48 hrs by SRB assay; type: functional; details: 786-0, 48 h
SN12C = assay: Cytotoxicity against human SN12C cells assessed as growth inhibition after 48 hrs by SRB assay; type: functional
UO-31 = assay: Cytotoxicity against human UO31 cells assessed as growth inhibition after 48 hrs by SRB assay; type: functional; details: UO-31, 48 h
PC-3 = assay: Cytotoxicity against human PC3 cells assessed as growth inhibition after 48 hrs by SRB assay; type: functional; details: PC-3, 48 h
DU-145 = assay: Cytotoxicity against human DU145 cells assessed as growth inhibition after 48 hrs by SRB assay; type: functional; details: DU-145, 48 h
MCF7 = assay: Cytotoxicity against human MCF7 cells assessed as growth inhibition after 48 hrs by SRB assay; type: functional; details: MCF7, 48 h
Hs-578T = assay: Cytotoxicity against human Hs 578T cells assessed as growth inhibition after 48 hrs by SRB assay; type: functional
BT-549 = assay: Cytotoxicity against human BT549 cells assessed as growth inhibition after 48 hrs by SRB assay; type: functional; details: BT-549, 48 h
MDA-MB-468 = assay: Cytotoxicity against human MDA-MB-468 cells assessed as growth inhibition after 48 hrs by SRB assay; type: functional; details: MDA-MB-468, 48 h
HeLa [4] = assay: Antiproliferative activity against human HeLa cells after 48 hrs by SRB assay; type: functional, cell-based; how it was run: as §1
HeLa [5] = assay: Antiproliferative activity against multidrug resistant human HeLa cells expressing wild type beta3 tubulin after 48 hrs by SRB assay; type: functional, cell-based; how it was run: as §1
SK-OV-3 [6] = assay: Relative ratio of IC50 for human SKOV3 cells expressing MDR1-M6/6 to IC50 for human SKOV3 cells; type: functional
How it was run: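 Rr is the IC50 in Pgp-expressing SK-OV-3 MDR1-M6/6 cells divided by the IC50 in parental SK-OV-3 cells. Both IC50s come from the SRB assay, averaging three independent experiments run in triplicate.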

Compound: COc1ccc(N(C)c2ncnc3occ(C)c23)cc1
- IC50 (Tubulin): 3300 nM
- inhibition (Tubulin (Bos taurus) [1]): 71%
- inhibition (Tubulin (Bos taurus) [2]): 96%
- GI50 (CCRF-CEM): < 10 nM
- GI50 (HL-60(TB)): < 10 nM
- GI50 (K562): < 10 nM
- GI50 (MOLT-4): < 10 nM
- GI50 (RPMI-8226): < 10 nM
- GI50 (SR): < 10 nM
- GI50 (HOP-62): 18.4 nM
- GI50 (NCI-H226): < 10 nM
- GI50 (NCI-H322M): > 100000 nM
- GI50 (NCI-H522): < 10 nM
- GI50 (COLO 205): < 10 nM
- GI50 (HCC 2998): < 10 nM
- GI50 (HCT-116): < 10 nM
- GI50 (HCT-15): < 10 nM
- GI50 (HT-29): < 10 nM
- GI50 (KM12): < 10 nM
- GI50 (SNB-19): < 10 nM
- GI50 (U-251): < 10 nM
- GI50 (M14): < 10 nM
- GI50 (MDA-MB-435): <10 nM
- GI50 (SK-MEL-28): < 10 nM
- GI50 (OVCAR-3): < 10 nM
- GI50 (OVCAR-5): 12.8 nM
- GI50 (SK-OV-3 [3]): < 10 nM
- IC50 (SK-OV-3 [3]): 7.7 nM
- GI50 (786-0): < 10 nM
- GI50 (SN12C): < 10 nM
- GI50 (UO-31): < 10 nM
- GI50 (PC-3): < 10 nM
- GI50 (DU-145): < 10 nM
- GI50 (MCF7): < 10 nM
- GI50 (Hs-578T): < 10 nM
- GI50 (BT-549): 59.6 nM
- GI50 (MDA-MB-468): < 10 nM
- IC50 (HeLa [4]): 9.5 nM
- IC50 (HeLa [5]): 8.1 nM
- Ratio IC50 (SK-OV-3 [6]): 1.1
